# Laboratory results taken from ChEMBL document CHEMBL4819122, “Novel 4-(piperazin-1-yl)quinolin-2(1H)-one bearing thiazoles with antiproliferative activity through VEGFR-2-TK inhibition” (Bioorg Med Chem, 2021).
# pIC50: −log10 of the molar value. The source made the active and inactive calls. No cut-off for these calls is given here.
# Key:
# [1] = system: HL-60; test: Cytotoxicity against human HL60 assessed as growth inhibition at 10 uM by NCI protocol relative to control; assay type: functional; conditions: read-out: GI
# Procedure, shortened: (§1)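 Run by NCI as a single-dose screen at 10 μM across the sixty-cell-line panel, which covers nine human tumour tissue types. The read-out is percent growth inhibition of treated cells relative to untreated cells.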
# [2] = system: MOLT-4; test: Cytotoxicity against human MOLT-4 assessed as growth inhibition at 10 uM by NCI protocol relative to control; assay type: functional; conditions: read-out: GI; procedure, shortened: as §1
# [3] = system: SR; test: Cytotoxicity against human SR assessed as growth inhibition at 10 uM by NCI protocol relative to control; assay type: functional; conditions: read-out: GI
# Procedure, shortened: (§2)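 Run by the NCI under its standard protocol: one dose of 10 μM against a sixty-line panel from nine human tumour tissues. Result given as percent growth inhibition of treated cells relative to untreated cells.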
# [4] = system: A549; test: Cytotoxicity against human A549 assessed as growth inhibition at 10 uM by NCI protocol relative to control; assay type: functional; conditions: read-out: GI; procedure, shortened: as §1
# [5] = system: EKVX; test: Cytotoxicity against human EKVX assessed as growth inhibition at 10 uM by NCI protocol relative to control; assay type: functional; conditions: read-out: GI; procedure, shortened: as §1
# [6] = system: HOP-92; test: Cytotoxicity against human HOP-92 assessed as growth inhibition at 10 uM by NCI protocol relative to control; assay type: functional; procedure, shortened: as §1
# [7] = system: NCI-H226; test: Cytotoxicity against human NCI-H226 assessed as growth inhibition at 10 uM by NCI protocol relative to control; assay type: functional; conditions: read-out: GI; procedure, shortened: as §1
# [8] = system: NCI-H23; test: Cytotoxicity against human NCI-H23 assessed as growth inhibition at 10 uM by NCI protocol relative to control; assay type: functional; conditions: read-out: GI; procedure, shortened: as §1
# [9] = system: NCI-H322M; test: Cytotoxicity against human NCI-H322M assessed as growth inhibition at 10 uM by NCI protocol relative to control; assay type: functional; conditions: read-out: GI; procedure, shortened: as §1
# [10] = system: NCI-H522; test: Cytotoxicity against human NCI-H522 assessed as growth inhibition at 10 uM by NCI protocol relative to control; assay type: functional; conditions: read-out: GI; procedure, shortened: as §1
# [11] = system: COLO 205; test: Cytotoxicity against human COLO 205 assessed as growth inhibition at 10 uM by NCI protocol relative to control; assay type: functional; conditions: read-out: GI; procedure, shortened: as §1
# [12] = system: HCT-116; test: Cytotoxicity against human HCT-116 assessed as growth inhibition at 10 uM by NCI protocol relative to control; assay type: functional; conditions: read-out: GI; procedure, shortened: as §1
# [13] = system: HCT-15; test: Cytotoxicity against human HCT-15 assessed as growth inhibition at 10 uM by NCI protocol relative to control; assay type: functional; conditions: read-out: GI; procedure, shortened: as §1
# [14] = system: HT-29; test: Cytotoxicity against human HT29 assessed as growth inhibition at 10 uM by NCI protocol relative to control; assay type: functional; conditions: read-out: GI; procedure, shortened: as §1
# [15] = system: KM12; test: Cytotoxicity against human KM12 assessed as growth inhibition at 10 uM by NCI protocol relative to control; assay type: functional; conditions: read-out: GI; procedure, shortened: as §1
# [16] = system: SW-620; test: Cytotoxicity against human SW-620 assessed as growth inhibition at 10 uM by NCI protocol relative to control; assay type: functional; conditions: read-out: GI; procedure, shortened: as §2
# [17] = system: SF-268; test: Cytotoxicity against human SF-268 assessed as growth inhibition at 10 uM by NCI protocol relative to control; assay type: functional; conditions: read-out: GI; procedure, shortened: as §1
# [18] = system: SF-295; test: Cytotoxicity against human SF-295 assessed as growth inhibition at 10 uM by NCI protocol relative to control; assay type: functional; conditions: read-out: GI; procedure, shortened: as §1
# [19] = system: SF-539; test: Cytotoxicity against human […] assessed as growth inhibition at 10 uM by NCI protocol relative to control; assay type: functional; conditions: read-out: GI; procedure, shortened: as §1
# [20] = system: SNB-19; test: Cytotoxicity against human SNB-19 assessed as growth inhibition at 10 uM by NCI protocol relative to control; assay type: functional; conditions: read-out: GI; procedure, shortened: as §2
# [21] = system: SNB-75; test: Cytotoxicity against human SNB-75 assessed as growth inhibition at 10 uM by NCI protocol relative to control; assay type: functional; conditions: read-out: GI; procedure, shortened: as §2
# [22] = system: U-251; test: Cytotoxicity against human U251 assessed as growth inhibition at 10 uM by NCI protocol relative to control; assay type: functional; conditions: read-out: GI; procedure, shortened: as §2
# [23] = system: M14; test: Cytotoxicity against human M14 assessed as growth inhibition at 10 uM by NCI protocol relative to control; assay type: functional; conditions: read-out: GI; procedure, shortened: as §1
# [24] = system: MDA-MB-435; test: Cytotoxicity against human MDA-MB-435 assessed as growth inhibition at 10 uM by NCI protocol relative to control; assay type: functional, cell-based; procedure, shortened: as §1
# [25] = system: SK-MEL-2; test: Cytotoxicity against human SK-MEL-2 assessed as growth inhibition at 10 uM by NCI protocol relative to control; assay type: functional; conditions: read-out: GI; procedure, shortened: as §1
# [26] = system: SK-MEL-28; test: Cytotoxicity against human SK-MEL-28 assessed as growth inhibition at 10 uM by NCI protocol relative to control; assay type: functional; conditions: read-out: GI; procedure, shortened: as §1
# [27] = system: SK-MEL-5; test: Cytotoxicity against human SK-MEL-5 assessed as growth inhibition at 10 uM by NCI protocol relative to control; assay type: functional; conditions: read-out: GI; procedure, shortened: as §1
# [28] = system: UACC-62; test: Cytotoxicity against human UACC-62 assessed as growth inhibition at 10 uM by NCI protocol relative to control; assay type: functional; conditions: read-out: GI; procedure, shortened: as §2
# [29] = system: IGROV-1; test: Cytotoxicity against human IGROVI assessed as growth inhibition at 10 uM by NCI protocol relative to control; assay type: functional; conditions: read-out: GI; procedure, shortened: as §1
# [30] = system: OVCAR-3; test: Cytotoxicity against human OVCAR-3 assessed as growth inhibition at 10 uM by NCI protocol relative to control; assay type: functional; conditions: read-out: GI; procedure, shortened: as §1
# [31] = system: OVCAR-4; test: Cytotoxicity against human OVCAR-4 assessed as growth inhibition at 10 uM by NCI protocol relative to control; assay type: functional; conditions: read-out: GI; procedure, shortened: as §1
# [32] = system: OVCAR-8; test: Cytotoxicity against human OVCAR-8 assessed as growth inhibition at 10 uM by NCI protocol relative to control; assay type: functional; conditions: read-out: GI; procedure, shortened: as §1
# [33] = system: SK-OV-3; test: Cytotoxicity against human SK-OV-3 assessed as growth inhibition at 10 uM by NCI protocol relative to control; assay type: functional; conditions: read-out: GI; procedure, shortened: as §1
# [34] = system: 786-0; test: Cytotoxicity against human 786-0 assessed as growth inhibition at 10 uM by NCI protocol relative to control; assay type: functional; conditions: read-out: GI; procedure, shortened: as §1
# [35] = system: A498; test: Cytotoxicity against human A498 assessed as growth inhibition at 10 uM by NCI protocol relative to control; assay type: functional; conditions: read-out: GI; procedure, shortened: as §1
# [36] = system: CAKI-1; test: Cytotoxicity against human Caki1 assessed as growth inhibition at 10 uM by NCI protocol relative to control; assay type: functional; conditions: read-out: GI; procedure, shortened: as §1
# [37] = system: RXF 393; test: Cytotoxicity against human RXF 393 assessed as growth inhibition at 10 uM by NCI protocol relative to control; assay type: functional; conditions: read-out: GI; procedure, shortened: as §1
# [38] = system: UO-31; test: Cytotoxicity against human UO31 assessed as growth inhibition at 10 uM by NCI protocol relative to control; assay type: functional; conditions: read-out: GI; procedure, shortened: as §2
# [39] = system: DU-145; test: Cytotoxicity against human DU-145 assessed as growth inhibition at 10 uM by NCI protocol relative to control; assay type: functional; conditions: read-out: GI; procedure, shortened: as §1
# [40] = system: MCF7; test: Cytotoxicity against human MCF7 assessed as growth inhibition at 10 uM by NCI protocol relative to control; assay type: functional; conditions: read-out: GI; procedure, shortened: as §1
# [41] = system: BT-549; test: Cytotoxicity against human BT-549 assessed as growth inhibition at 10 uM by NCI protocol relative to control; assay type: functional; conditions: read-out: GI; procedure, shortened: as §1
# [42] = system: MDA-MB-468; test: Cytotoxicity against human MDA-MB-468 assessed as growth inhibition at 10 uM by NCI protocol relative to control; assay type: functional; conditions: read-out: GI; procedure, shortened: as §1
# [43] = system: T47D; test: Cytotoxicity against human T47D cells assessed as reduction in cell viability after 3 hrs by MTT assay
smiles,measurement,setting,value
O=C(CN1CCN(c2cc(=O)n(-c3ccccc3)c3ccccc23)CC1)Nc1nc(-c2ccc(Cl)cc2)cs1,inhibition of growth at 10 µM,[1],73.8%
same,inhibition of growth at 10 µM,[2],71%
same,inhibition of growth at 10 µM,[3],43.2%
same,inhibition of growth at 10 µM,[4],47.4%
same,inhibition of growth at 10 µM,[5],57.3%
same,growth inhibition (GI),[6],inactive
same,inhibition of growth at 10 µM,[7],52.6%
same,inhibition of growth at 10 µM,[8],50.2%
same,inhibition of growth at 10 µM,[9],10.9%
same,inhibition of growth at 10 µM,[10],43.7%
same,inhibition of growth at 10 µM,[11],42.7%
same,inhibition of growth at 10 µM,[12],64.2%
same,inhibition of growth at 10 µM,[13],60.3%
same,inhibition of growth at 10 µM,[14],36.2%
same,inhibition of growth at 10 µM,[15],35.3%
same,inhibition of growth at 10 µM,[16],25.7%
same,inhibition of growth at 10 µM,[17],45.5%
same,inhibition of growth at 10 µM,[18],37.4%
same,inhibition of growth at 10 µM,[19],23.9%
same,inhibition of growth at 10 µM,[20],36%
same,inhibition of growth at 10 µM,[21],32.5%
same,inhibition of growth at 10 µM,[22],36.2%
same,inhibition of growth at 10 µM,[23],50.2%
same,growth inhibition (GI),[24],inactive
same,inhibition of growth at 10 µM,[25],24.4%
same,inhibition of growth at 10 µM,[26],30.8%
same,inhibition of growth at 10 µM,[27],94.9%
same,inhibition of growth at 10 µM,[28],38.5%
same,inhibition of growth at 10 µM,[29],34.5%
same,inhibition of growth at 10 µM,[30],32.9%
same,inhibition of growth at 10 µM,[31],80.3%
same,inhibition of growth at 10 µM,[32],40.6%
same,inhibition of growth at 10 µM,[33],28.6%
same,inhibition of growth at 10 µM,[34],32.4%
same,inhibition of growth at 10 µM,[35],59.2%
same,inhibition of growth at 10 µM,[36],50.4%
same,inhibition of growth at 10 µM,[37],33%
same,inhibition of growth at 10 µM,[38],70.5%
same,inhibition of growth at 10 µM,[39],38.4%
same,inhibition of growth at 10 µM,[40],79.9%
same,inhibition of growth at 10 µM,[41],53.5%
same,inhibition of growth at 10 µM,[42],90.4%
same,pIC50,[43],4.52
